The values that follow come from the array DNA melting data of Ke et al. (doi:10.1101/2024.01.08.574731).

Series [1] in a line: folding enthalpy; higher = less favourable; fluorescence melt of hairpins on a sequencing array, two-state fit. Conditions: sodium 0.088 M. The gist of the method:
(§1)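 With Cy3 and quencher oligos annealed, library hairpins on a sequenced MiSeq flow cell were imaged for Cy3 fluorescence in 50 mM Na-HEPES pH 8.0, 25 mM NaCl, in 2.5 °C steps up to 60 °C. Melting temperature and folding enthalpy were derived from bootstrapped two-state fits of signals normalised to pre-quench Cy3 and to control constructs. Four replicates were combined by inverse variance, with fitted temperatures raised by 9.35 °C to match UV melts.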

Series [2] is described as follows: melting temperature; fluorescence melt of hairpins on a sequencing array, two-state fit, raised by 9.35 °C to match UV melts. The note with it: sodium 0.088 M. The gist of the method: as §1

With CGAGCGGAAACGCCCTCG ((((((....)))..))), the folding enthalpy in series [1] was -53.6 kJ/mol. In series [2], the Tm was 35.9 °C.

As for CGAGCGGAAACGCCTCG ((((((....))).))), the folding enthalpy in series [1] was -124 kJ/mol. For the same sequence, the Tm in series [2] was 52.3 °C.

On to CGAGCGGAAACGCGATCG ((((((....)))..))), for which the folding enthalpy in series [1] is -50.6 kJ/mol. For the same sequence, in series [2], the Tm came out at 47 °C.

On to CGAGCGGAAACGCTTTCG ((((((....)))..))), for which the folding enthalpy in series [1] was -49.4 kJ/mol. Besides, the Tm in series [2] came to 30.4 °C.

With CGAGGCGGAAACGCATCG (((.(((....))).))), in series [1], the folding enthalpy is -155 kJ/mol. The Tm in series [2] is 64.2 °C.

Turning to CGAGGCGGAAACGCTCG (((.(((....)))))), the folding enthalpy in series [1] is -85.9 kJ/mol. Also, the Tm in series [2] was 51 °C.

In the case of CGAGTCCGGAAACGGTCG (((..(((....)))))), the folding enthalpy in series [1] was -51.5 kJ/mol. Further, in series [2], the Tm is 42.4 °C.

For the sequence CGAGTCGGAAACGAATCG (((.(((....))).))), in series [1], the folding enthalpy is -167 kJ/mol. In series [2], the Tm was determined as 52.2 °C.

With CGAGTGCGGAAACGCTCG (((..(((....)))))), the folding enthalpy in series [1] was -90.5 kJ/mol. In series [2], the Tm was 47.7 °C.

Take CGATCCGGAAACGGCTCG (((.(((....))).))): the folding enthalpy in series [1] is -120 kJ/mol. In addition, in series [2], the Tm was 48.1 °C.

For CGATCGGAAACGAACTCG ((((((....)))..))), the folding enthalpy in series [1] was -41 kJ/mol. For the same sequence, in series [2], the Tm stood at 24.4 °C.

In the case of CGATCGGAAACGACTTCG ((((((....)))..))), the folding enthalpy in series [1] was -47.2 kJ/mol. Moreover, the Tm in series [2] is 25.6 °C.

For the sequence CGATGACGGAAACGTTCG (((..(((....)))))), the folding enthalpy in series [1] was -122 kJ/mol. Moreover, the Tm in series [2] was 36.7 °C.

For the sequence CGATGCGGAAACGCTCG (((.(((....)))))), the folding enthalpy in series [1] was -119 kJ/mol. In addition, the Tm in series [2] is 50 °C.

On to CGATTCGGAAACGATTCG (((.(((....))).))), for which, in series [1], the folding enthalpy is -139 kJ/mol. Besides, the Tm in series [2] is 45.8 °C.

Take CGCAAACGGAAACGTGCG (((..(((....)))))): in series [1], the folding enthalpy was -152 kJ/mol. In addition, the Tm in series [2] came to 50.9 °C.

With CGCACGGAAACGTAGGCG ((((((....)))..))), the folding enthalpy in series [1] is -128 kJ/mol. Besides, the Tm in series [2] was 46.3 °C.

Take CGCACGGAAACGTATGCG ((((((....)))..))): the folding enthalpy in series [1] is -150 kJ/mol. For the same sequence, the Tm in series [2] worked out at 46.7 °C.

With CGCACGGAAACGTGGCG ((((((....))).))), in series [1], the folding enthalpy is -109 kJ/mol. In series [2], the Tm was 54.2 °C.

CGCAGCGGAAACGCAGCG (((.(((....))).))): the folding enthalpy in series [1] was -125 kJ/mol. The Tm in series [2] is 68.5 °C.

For the sequence CGCCACGGAAACGTGCG (((.(((....)))))), in series [1], the folding enthalpy is -103 kJ/mol. Besides, the Tm in series [2] came out at 54.4 °C.

In the case of CGCCACGGAAACGTTGCG (((.(((....))).))), the folding enthalpy in series [1] is -140 kJ/mol. Further, the Tm in series [2] turned out to be 51.1 °C.

In the case of CGCCCCGGAAACGGCGCG (((.(((....))).))), the folding enthalpy in series [1] was -153 kJ/mol. For the same sequence, the Tm in series [2] is 52.1 °C.

Turning to CGCCCGGAAACGGATGCG ((((((....)))..))), the folding enthalpy in series [1] is -105 kJ/mol. In addition, the Tm in series [2] came to 48.4 °C.

Regarding CGCCCGGAAACGGCAGCG ((((((....)))..))), the folding enthalpy in series [1] is -128 kJ/mol. Further, in series [2], the Tm was determined as 48.7 °C.

On to CGCCCGGAAACGGCGCG ((((((....))).))), for which the folding enthalpy in series [1] is -112 kJ/mol. For the same sequence, the Tm in series [2] was 58.4 °C.

In the case of CGCCCGGAAACGGTGCG ((((((....))).))), the folding enthalpy in series [1] was -133 kJ/mol. Also, the Tm in series [2] stood at 57.9 °C.

For CGCCTCGGAAACGAAGCG (((.(((....))).))), the folding enthalpy in series [1] is -108 kJ/mol. Further, the Tm in series [2] came to 48.3 °C.

For the sequence CGCCTGCGGAAACGCGCG (((..(((....)))))), the folding enthalpy in series [1] is -70.8 kJ/mol. In addition, the Tm in series [2] stood at 42.1 °C.

CGCGCGGAAACGCCTGCG ((((((....)))..))): the folding enthalpy in series [1] is -71.8 kJ/mol. In addition, the Tm in series [2] is 46.8 °C.

With CGCGCGGAAACGCTAGCG ((((((....)))..))), the folding enthalpy in series [1] was -130 kJ/mol. Moreover, the Tm in series [2] was 55.6 °C.

On to CGCGGAAAAACCGCG ((...........)), for which the folding enthalpy in series [1] was -124 kJ/mol. Also, the Tm in series [2] was 65.7 °C.

For the sequence CGCGGAACGGTCCGCG ((((((....)))))), the folding enthalpy in series [1] is -162 kJ/mol. Further, the Tm in series [2] was determined as 61.6 °C.

Regarding CGCGGAAGCTCCGCG ((((((...)))))), the folding enthalpy in series [1] is -110 kJ/mol. Also, the Tm in series [2] turned out to be 68.8 °C.

Take CGCGGAATAGTCCGCG ((((((....)))))): in series [1], the folding enthalpy was -107 kJ/mol. Also, the Tm in series [2] came out at 68.5 °C.

As for CGCGGAATGATCCGCG ((((((....)))))), in series [1], the folding enthalpy is -166 kJ/mol. For the same sequence, the Tm in series [2] was 62.5 °C.

On to CGCGGAATGGTCCGCG ((((((....)))))), for which the folding enthalpy in series [1] was -126 kJ/mol. Moreover, in series [2], the Tm came to 69 °C.
